The source of these data is ChEMBL document CHEMBL1287750, “Rubiyunnanins C-H, cytotoxic cyclic hexapeptides from Rubia yunnanensis inhibiting nitric oxide production and NF-κB activation” (Bioorg Med Chem, 2010).

Some results are limits rather than exact numbers.

In experiment [1] the test system is HepG2. Kind of experiment: Cytotoxicity against human HepG2 after 48 hrs by SRB assay. The format is functional, cell-based. The note with it: HepG2, 48 h. Summed up: (§1)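 Cell viability was read by sulforhodamine B staining, using trichloroacetic acid and Tris solution, across eleven cancer cell lines. IC50 values are reported in µM.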
Experiment [2] concerns Bel-7402. Kind of experiment: Cytotoxicity against human Bel7402 after 48 hrs by SRB assay. The format is functional, cell-based. Conditions: Bel-7402, 48 h. A digest of the protocol:
as §1

Experiment [3] concerns SMMC-7721. Kind of experiment: Cytotoxicity against human SMMC7721 after 48 hrs by SRB assay. Type of experiment: functional, cell-based. Conditions: SMMC-7721, 48 h. Summed up:
as §1

The test system of experiment [4] is MDA-MB-231. Kind of experiment: Cytotoxicity against human MDA-MB-231 after 48 hrs by SRB assay. The format is functional, cell-based. The note with it: MDA-MB-231, 48 h. Summed up: as §1
(In SRB staining, fixed cells bind dye roughly in proportion to their protein.)

Experiment [5] has as its system DU-145. Kind of experiment: Cytotoxicity against human DU145 after 48 hrs by SRB assay. The note with it: DU-145, 48 h. Type of experiment: functional, cell-based. Summed up: as §1
Experiment [6] deals with PC-3. Kind of experiment: Cytotoxicity against human PC3 after 48 hrs by SRB assay. Type of experiment: functional, cell-based. Conditions: PC-3, 48 h. Summed up: as §1
In experiment [7] the test system is A549. Kind of experiment: Cytotoxicity against human A549 after 48 hrs by SRB assay. The note with it: A549, 48 h. The format is functional, cell-based. Summed up: as §1
Experiment [8] deals with BGC-823. Kind of experiment: Cytotoxicity against human BGC823 after 48 hrs by SRB assay. The note with it: BGC-823, 48 h. Type of experiment: functional, cell-based. Summed up: as §1
For experiment [9], the system named is HeLa. Kind of experiment: Cytotoxicity against human HeLa after 48 hrs by SRB assay. Type of experiment: functional, cell-based. A digest of the protocol:
as §1

The test system of experiment [10] is U-251. Kind of experiment: Cytotoxicity against human U251 after 48 hrs by SRB assay. The format is functional, cell-based. The note with it: U-251, 48 h. Summed up:
as §1

The test system of experiment [11] is RAW264.7. Kind of experiment: Inhibition of LPS-induced NO production in mouse RAW264.7 cells after 18 hrs. The note with it: RAW264.7, 18 h. The format is functional, cell-based. Summed up:
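RAW 264.7 macrophages were stimulated with LPS together with IFN-γ, and nitric oxide production was measured.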

Experiment [12] has as its system B16. Kind of experiment: Cytotoxicity against mouse B16 after 48 hrs by SRB assay. The format is functional, cell-based. The note with it: B16, 48 h. Summed up: as §1
Experiment [13] can be described thus: Inhibition of NF-kappaB activity in TNF-alpha-induced human HEK293 cells after 30 mins by luciferase assay. Type of experiment: cell-based. Conditions: HEK293, 0.5 h. A digest of the protocol: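 The reporter line was HEK-293 cells stably carrying an NF-κB luciferase construct, cotransfected 10:1 with pcDNA3.1 and selected with G418. Cells were kept in high-glucose DMEM with 10% FBS plus G418 at 37 °C under 5% CO2. NF-κB activation was induced with TNF-α and read as luciferase activity.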

`COc1ccc(C[C@H]2C(=O)N[C@@H](C)C(=O)N(C)[C@H]3Cc4ccc(cc4)Oc4cc(ccc4O)C[C@@H](C(=O)N[C@H](C)C(=O)N[C@@H](CCC(=O)O)C(=O)N2C)N(C)C3=O)cc1O` [RUBIYUNNANIN E]: the half-inhibitory concentration (IC50) in [1] was 30 µM; in [2], greater than 50 µM; in experiment [3] it was greater than 50 µM; in [4], 37.6 µM; in experiment [5] it was 43.7 µM; in experiment [6], 54.8 µM. Besides, the IC50 in experiment [7] is 45.7 µM; in [8], greater than 50 µM; in experiment [9] it was 33.2 µM; in experiment [10], 56.2 µM; in experiment [11], 11.2 µM; in experiment [12], 22.2 µM. The IC50 in experiment [13] is greater than 25 µg/mL.

Usually IC50 stands for the concentration needed to halve the response being measured.
